Measurements from ChEMBL document CHEMBL1156038 (J Med Chem, 2009).
Active and inactive are the calls of the source. The calls are words filed in the database; no cut-off is given here.

Legend:
[1] = species: Rattus norvegicus; assay: Inhibition of [3H]adenine binding to adenine 1 receptor in rat brain cortical membrane at 100 uM by liquid scintillation counting; assay type: cell membranes
Summary of the method: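 Aqueous solutions were autoclaved or heated >90 °C for ≥10 min to destroy bacterial binding sites. […] Filtered on GF/B with ice-cold Tris washes, then scintillation counted. Percent inhibition ± SEM.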

[2] = Displacement of [3H]adenine from adenine 1 receptor in HEK293 cells by liquid scintillation counting; assay type: cell-based, Homo sapiens
[3] = test system: HEK293; assay: Inhibition of [3H]adenine binding to adenine 1 receptor in HEK293 cells at 100 uM by liquid scintillation counting; assay type: cell-based; details: Homo sapiens
[4] = test system: HEK293; assay: Selectivity ratio of Ki for adenine 1 receptor in HEK293 cells to Ki for adenine 1 receptor in rat brain cortical membrane; assay type: cell-based
[5] = species: Rattus norvegicus; assay: Inhibition of [3H]adenine binding to adenine 1 receptor in rat brain cortical membrane at 30 uM by liquid scintillation counting; assay type: cell membranes
[6] = test system: HEK293; assay: Selectivity ratio of Ki for adenine 1 receptor in rat brain cortical membrane to Ki for adenine 1 receptor in HEK293 cells; assay type: cell-based
[7] = test system: 1321-N1; assay: Agonist activity at rat adenine 1 receptor expressed in human 1321N1 cells assessed as inhibition of isoproterenol-induced [3H]cAMP formation at 500 uM by scintillation counting; assay type: functional, cell-based
Summary of the method: (§1)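 1321N1 astrocytoma cells stably expressing rat Ade1R (retroviral pLXSN, G418 800 μg/mL), grown on 24-well plates. Cells washed and held 2 h at 37 °C in HBSS pH 7.3. Compound added together with 3 nM isoproterenol for 10 min at 37 °C, then stopped with hot EDTA/Triton lysis. cAMP measured by [3H]cAMP competition with calf adrenal binding protein and filtration, read against a 0–40 pmol standard curve. Result given as % of isoproterenol alone; n = 3.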

[8] = test system: 1321-N1; assay: Inhibition of [3H]adenine uptake at rat adenine 1 receptor expressed in human 1321N1 cells at 100 uM after 1 min by liquid scintillation counting; assay type: cell-based
[9] = Agonist activity at rat adenine 1 receptor expressed in human 1321N1 cells assessed as inhibition of isoproterenol-induced [3H]cAMP formation at 250 uM by scintillation counting relative to adenine; assay type: functional; summary of the method: as §1
[10] = test system: 1321-N1; assay: Antagonist activity at rat adenine 1 receptor expressed in human 1321N1 cells assessed as change in adenine IC50 for inhibition of isoproterenol-induced [3H]cAMP formation at 10 uM by scintillation counting; assay type: functional, cell-based
Summary of the method: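 Retrovirally transduced 1321N1 astrocytoma cells stably expressing rat Ade1R, 24-well culture, washed and preincubated in Hepes-buffered HBSS pH 7.3, 2 h, 37 °C. […] Hot EDTA/Triton lysis. cAMP measured by competition with [3H]cAMP for calf adrenal binding protein, filtered, scintillation counting.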

[11] = test system: 1321-N1; assay: Agonist activity at rat adenine 1 receptor expressed in human 1321N1 cells assessed as inhibition of isoproterenol-induced [3H]cAMP formation at 250 uM by scintillation counting; assay type: functional, cell-based; summary of the method: as §1
[12] = species: Rattus norvegicus; assay: Inhibition of [3H]adenine binding to adenine 1 receptor in rat brain cortical membrane at 250 uM by liquid scintillation counting; assay type: cell membranes
[13] = Agonist activity at rat adenine 1 receptor expressed in human 1321N1 cells assessed as inhibition of isoproterenol-induced [3H]cAMP formation at 50 uM by scintillation counting relative to adenine; assay type: functional; summary of the method: as §1
[14] = test system: 1321-N1; assay: Agonist activity at rat adenine 1 receptor expressed in human 1321N1 cells assessed as inhibition of isoproterenol-induced [3H]cAMP formation at 30 uM by scintillation counting; assay type: functional, cell-based; summary of the method: as §1
[15] = test system: 1321-N1; assay: Activity at rat adenine 1 receptor expressed in human 1321N1 cells assessed as complete inhibition of cAMP formation at 250 uM; assay type: cell-based; summary of the method: as §1
[16] = (§2) Agonist activity at rat adenine 1 receptor expressed in human 1321N1 cells assessed as inhibition of isoproterenol-induced [3H]cAMP formation by scintillation counting; assay type: functional, cell-based
[17] = test system: 1321-N1; assay: as §2; assay type: functional, cell-based
[18] = Agonist activity at rat adenine 1 receptor expressed in human 1321N1 cells assessed as inhibition of isoproterenol-induced [3H]cAMP formation at 1 uM by scintillation counting; assay type: functional
[19] = test system: 1321-N1; assay: Inhibition of [3H]adenine uptake at rat adenine 1 receptor expressed in human 1321N1 cells at 1 mM after 1 min by liquid scintillation counting; assay type: cell-based

Row | SMILES | inhibition [1] [%] | Ki [2] [µM] | Ratio Ki [4] | other results
1 | CC(C)(C)OC(=O)NCCNc1ncnc2[nH]cnc12 | 21 | – | – | –
2 | CCNc1ncnc2[nH]cnc12 | – | 100 | 6 | inhibition [3]: 59%
3 | Nc1ncnc2[nH]c(Sc3ccccc3)nc12 | – | – | – | inhibition [5]: 0%
4 | CCSc1nc2c(N)ncnc2[nH]1 | – | – | – | inhibition [5]: 0%
5 | Nc1nc2[nH]cnc(N)c-2n1 | – | 0.0341 | 0.005 | Ratio Ki [6]: 190; inhibition [7]: Active; inhibition [8]: Active
6 | NCCCNc1ncnc2[nH]cnc12 | 49 | – | – | –
7 | CCn1cnc2c(OCCc3ccccc3)ncnc21 | 4 | – | – | –
8 | CN(C)c1nc2c(N)ncnc2[nH]1 | – | 34.1 | 14.8 | inhibition at 250 µM ([9]; Rattus norvegicus, 1321-N1): 137%; inhibition [8]: Active
9 | CSc1nc2c(N)ncnc2[nH]1 | – | – | – | inhibition [5]: 10%
10 | CC(C)(C)OC(=O)NCCCNc1ncnc2[nH]cnc12 | 46 | – | – | –
11 | Nc1ncnc2[nH]c(N3CCNCC3)nc12 | – | 27.4 | 8.4 | Efficacy [9]: 52%; Activity [10]: inactive; inhibition [8]: Active
12 | Nc1ncnc2[nH]ccc12 | 21 | – | – | –
13 | OCCNc1ncnc2[nH]cnc12 | – | 100 | 4 | inhibition [3]: 58%
14 | NNc1ncnc2[nH]cnc12 | – | 17.5 | 13 | –
15 | Nc1[nH]cnc2nc(NCc3ccccc3)nc1-2 | – | 32.9 | 4.9 | –
16 | Nc1ncnc2c1ncn2CCc1ccccc1 | – | 100 | 2 | inhibition [3]: 57%
17 | Nc1ncnc2c1ncn2CCN1CCOCC1 | – | 5.49 | 1.8 | inhibition [11]: Active; inhibition [8]: Active
18 | Nc1ncnc2c1ncn2CCN1CCNCC1 | – | > 100 | – | inhibition [12]: 28%; inhibition [3]: 0%
19 | ONc1ncnc2[nH]cnc12 | – | 9.53 | 19 | Efficacy [13]: 51%; inhibition [8]: Active

Row | SMILES | inhibition [1] [%] | Ki [2] [µM] | Ratio Ki [4] | other results
20 | Nc1ncnc2[nH]c(N3CCCCC3)nc12 | – | 31.7 | 8.1 | inhibition [14]: Active; inhibition [15]: Active; inhibition [8]: Active
21 | Nc1ncnc2c1N=CC2 | 39 | – | – | –
22 | Nc1ncnc2[nH]c(O)nc12 | – | 110 | 4.1 | –
23 | Nc1ncnc2[nH]c(N3CCCC3)nc12 | – | > 100 | > 2.4 | inhibition [3]: 18%
24 | Nc1ncnc2c1ncn2CCC(=O)O | – | 18.5 | 0.9 | –
25 | Nc1ccnc2[nH]cnc12 | – | 7.89 | 0.7 | –
26 | CCCSc1nc2c(N)ncnc2[nH]1 | – | – | – | inhibition [5]: 0%
27 | NCCNc1ncnc2[nH]cnc12 | 58 | – | – | –
28 | O=c1[nH]cnc2cc[nH]c12 | 0 | – | – | –
29 | Nc1ncnc2c1ncn2[C@H]1C[C@H](O)[C@@H](CO)O1 [DEOXYADENOSINE] | – | > 100 | > 9 | inhibition [3]: 29%
30 | Nc1[nH]ccc2ncnc1-2 | – | 6.68 | 1 | –
31 | Nc1[nH]cnc2ncnc1-2 [ADENINE] | – | 0.0471 | – | IC50 [16]: 0.00829 µM; Activity [17]: Dose-dependent effect; inhibition at 1 µM [18]: 35%; inhibition [19]: Active
32 | Nc1ncnc2c1ncn2CCc1ccccn1 | – | 100 | > 22 | inhibition [3]: 58%
33 | Nc1ncnc2c1ncn2CC(N)C(=O)O (racemic) | – | 6.23 | 0.58 | –
34 | Nc1ncnc2c1ncn2CCc1cccnc1 | – | > 100 | 1.3 | inhibition [3]: 41%
35 | Nc1ncnc2c1ncn2CCc1ccncc1 | – | > 100 | – | inhibition [12]: 46%; inhibition [3]: 44%
36 | CC(=O)Nc1ncnc2[nH]cnc12 | – | 0.515 | 0.18 | Ratio Ki [6]: 5.5; Efficacy [9]: 77%; Activity [10]: inactive; inhibition [8]: Active
37 | Nc1ncnc2[nH]c(/C=C/c3ccccc3)nc12 | – | 12.2 | 0.67 | –
38 | Nc1ncnc2[nH]c(C#Cc3ccccc3)nc12 | – | – | – | inhibition [5]: 19%

More lines, main results first:

Row | inhibition [1] [%] | SMILES | Ki [2] [µM] | Ratio Ki [4] | other results
39 | -5 | Nc1nc(OCCC2CCCCC2)nc2[nH]cnc12 | – | – | –
40 | 16 | Nc1ncnc2[nH]c(-c3ccccc3)nc12 | – | – | –
41 | 3 | CCn1cnc2c(NCCc3ccccc3)ncnc21 | – | – | –
42 | 1 | Nc1nc(Cl)nc2c1ncn2[C@@H]1O[C@H](CO)[C@@H](O)[C@H]1O | – | – | –
43 | 9 | Nc1nc(Cl)nc2c1ncn2[C@H]1C[C@H](O)[C@@H](CO)O1 | – | – | –
44 | 4 | CCCCOc1nc(N)c2ncn(CC)c2n1 | – | – | –
45 | 1 | CCn1cnc2c(N)nc(Cl)nc21 | – | – | –
46 | -1 | CCOc1ncnc2c1ncn2C1CCCCC1 | – | – | –
47 | 7 | CCn1cnc2c(N)nc(OCCc3ccccc3)nc21 | – | – | –
48 | 24 | Nc1nc(OCCc2ccccc2)nc2[nH]cnc12 | – | – | –
49 | 11 | Nc1ncnc2ncn(Cc3ccccc3)c12 | – | – | –
50 | 5 | CCn1cnc2c(NC3CCCC3)ncnc21 | – | – | –
51 | -6 | Nc1ncnc2c1ncn2C1CCCCC1 | – | – | –
52 | 3 | CCn1cnc2c(N)nc(NCCc3ccccc3)nc21 | – | – | –
53 | 23 | Nc1ncnc2[nH]c(-c3cccc(C(F)(F)F)c3)nc12 | – | – | –
54 | 12 | CCCCC(CC)n1cnc2c(N)ncnc21 (stereo not drawn) | – | – | –
55 | 5 | CCCCC#Cc1nc(N)c2ncn([C@@H]3O[C@H](CO)[C@@H](O)[C@H]3O)c2n1 | – | – | –
56 | 15 | Nc1ncnc2c1ncn2Cc1ccccc1 | – | – | –
57 | 0 | Nc1nc(C#Cc2ccccc2)nc2c1ncn2[C@@H]1O[C@H](CO)[C@@H](O)[C@H]1O | – | – | –
